Assay results reported in ChEMBL document CHEMBL4011643, “Triaryl Benzimidazoles as a New Class of Antibacterial Agents against Resistant Pathogenic Microorganisms” (J Med Chem, 2017).
In brackets after ≈: the same amount, converted by molar mass. Activity calls are given as the source filed them. The rule behind the calls is not given here.

Legend:
Pseudomonas aeruginosa [1] = test: Antibacterial activity against Pseudomonas aeruginosa PAO1 after 20 hrs in the presence of Pa-beta-N and magnesium ions by broth microdilution method; type: functional; conditions: PAO1, 20 h
In short: (§1)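 Broth microdilution in Tryptic Soy Broth, done in triplicate. Growth was read as OD600 after 20 h. MIC is the lowest drug concentration giving OD600 below 0.1.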

Pseudomonas aeruginosa [2] = test: Antibacterial activity against Pseudomonas aeruginosa PAO1 after 20 hrs by broth microdilution method; type: functional; conditions: PAO1, 20 h; in short: as §1
Klebsiella pneumoniae [3] = test: Antibacterial activity against Klebsiella pneumoniae M6 after 20 hrs by broth microdilution method; type: functional; conditions: M6, 20 h; in short: as §1
Pseudomonas aeruginosa [4] = test: Antibacterial activity against Pseudomonas aeruginosa NCTC 13437 after 20 hrs by broth microdilution method; type: functional; conditions: NCTC 13437, 20 h; in short: as §1
Staphylococcus aureus [5] = test: Antibacterial activity against methicillin-resistant Staphylococcus aureus EMRSA-15 after 20 hrs by broth microdilution method; type: functional; conditions: EMRSA-15, 20 h
In short: (§2)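 Broth microdilution in Tryptic Soy Broth; growth read as OD600 after 20 h. MIC taken as the lowest drug concentration giving OD600 below 0.1. Run in triplicate.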

Acinetobacter baumannii [6] = test: Antibacterial activity against Acinetobacter baumannii AYE after 20 hrs by broth microdilution method; type: functional; in short: as §1
[7] = Stabilization of FAM/TAMRA-labeled AT-rich DNA duplex (unknown origin) assessed as change in melting temperature at 5 uM by FRET-based assay
In short: (§3)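 FRET melting of a FAM/TAMRA-labelled AT-rich oligonucleotide, 400 nM working solution in 50 mM potassium, 50 mM cacodylate, pH 7.4. DNA was annealed at 85 °C for 6 min, then held at 25 °C for 5 h, and mixed 1:1 with sample. Fluorescence was read every 0.5 °C from 30 to 100 °C, with a 30 s hold per step. ΔTm is measured against the blank, in triplicate.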

Klebsiella pneumoniae [8] = test: Antibacterial activity against Klebsiella pneumoniae NCTC 13368 after 20 hrs in the presence of Pa-beta-N and magnesium ions by broth microdilution method; type: functional; conditions: NCTC 13368, 20 h; in short: as §1
Enterococcus faecium = test: Antibacterial activity against vancomycin-resistant Enterococcus faecium NCTC 12204 after 20 hrs by broth microdilution method; type: functional; conditions: NCTC 12204, 20 h; in short: as §2
Acinetobacter baumannii [9] = test: Antibacterial activity against Acinetobacter baumannii ATCC 17978 after 20 hrs by broth microdilution method; type: functional; conditions: ATCC 17978, 20 h; in short: as §1
Klebsiella pneumoniae [10] = test: Antibacterial activity against Klebsiella pneumoniae NCTC 13368 after 20 hrs in the presence of PMBN by broth microdilution method; type: functional; conditions: NCTC 13368, 20 h; in short: as §1
Klebsiella pneumoniae [11] = test: Antibacterial activity against Klebsiella pneumoniae NCTC 13368 after 20 hrs by broth microdilution method; type: functional; conditions: NCTC 13368, 20 h; in short: as §1
[12] = Cytotoxicity against human HeLa cells assessed as cell viability at 25 uM after 24 hrs by MTT assay; type: cell-based; conditions: read-out: Activity
In short: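 HeLa cells, 10000 per well, were grown at 37 °C in 5% CO2 and allowed to settle for 24 h. Compound was then added in triplicate for 24 h of continuous exposure. Viability was read by MTT colorimetry, with absorbance at 570 nm.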

Staphylococcus aureus [13] = test: Antibacterial activity against methicillin-resistant Staphylococcus aureus MRSA252 after 20 hrs by broth microdilution method; type: functional; conditions: MRSA252, 20 h; in short: as §2
Acinetobacter baumannii [14] = test: Antibacterial activity against Acinetobacter baumannii AYE after 20 hrs in the presence of Pa-beta-N and magnesium ions by broth microdilution method; type: functional; in short: as §1
Acinetobacter baumannii [15] = test: Antibacterial activity against Acinetobacter baumannii ATCC 17978 after 20 hrs in the presence of PMBN by broth microdilution method; type: functional; conditions: ATCC 17978, 20 h; in short: as §1
[16] = Stabilization of FAM/TAMRA-labeled AT-rich DNA duplex (unknown origin) assessed as change in melting temperature at 1 uM by FRET-based assay; in short: as §3
Enterococcus faecalis [17] = test: Antibacterial activity against vancomycin-resistant Enterococcus faecalis NCTC 12201 after 20 hrs by broth microdilution method; type: functional; conditions: NCTC 12201, 20 h; in short: as §2
Pseudomonas aeruginosa [18] = test: Antibacterial activity against Pseudomonas aeruginosa NCTC 13437 after 20 hrs in the presence of Pa-beta-N and magnesium ions by broth microdilution method; type: functional; conditions: NCTC 13437, 20 h; in short: as §1
Enterococcus faecalis [19] = test: Bactericidal activity against vancomycin-resistant Enterococcus faecalis NCTC 12201 assessed as time required to kill bacteria by >6 log10CFU/ml at 4 times MIC by Miles Misra dilution method; type: functional
In short: (§4)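 Flasks of TSB inoculated at ~10^6 cfu/mL, compound added at 4 × MIC, shaken at 200 rpm and 37 °C. Samples taken at 1, 2, 4, 6 and 24 h and plated by Miles Misra dilution for CFU/mL. Bactericidal means a loss of >3 log CFU/mL. Three independent repeats, error bars SD.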

Klebsiella pneumoniae [20] = test: Antibacterial activity against Klebsiella pneumoniae M6 after 20 hrs in the presence of PMBN by broth microdilution method; type: functional; conditions: M6, 20 h; in short: as §1
Enterococcus faecalis [21] = test: Antibacterial activity against vancomycin-sensitive Enterococcus faecalis NCTC 775 after 20 hrs by broth microdilution method; type: functional; conditions: NCTC 775, 20 h; in short: as §1
Acinetobacter baumannii [22] = test: Antibacterial activity against Acinetobacter baumannii AYE after 20 hrs in the presence of PMBN by broth microdilution method; type: functional; in short: as §1
Enterococcus faecalis [23] = test: Bactericidal activity against vancomycin-resistant Enterococcus faecalis NCTC 12201 at 4 times MIC after 24 hrs by Miles Misra dilution method; type: functional; in short: as §4
Pseudomonas aeruginosa [24] = test: Antibacterial activity against Pseudomonas aeruginosa NCTC 13437 after 20 hrs in the presence of PMBN by broth microdilution method; type: functional; conditions: NCTC 13437, 20 h; in short: as §1
Staphylococcus aureus [25] = test: Bactericidal activity against methicillin-resistant Staphylococcus aureus EMRSA-15 assessed as time required to kill bacteria by >6 log10CFU/ml at 4 times MIC by Miles Misra dilution method; type: functional; in short: as §4
Pseudomonas aeruginosa [26] = test: Antibacterial activity against Pseudomonas aeruginosa PAO1 after 20 hrs in the presence of PMBN by broth microdilution method; type: functional; conditions: PAO1, 20 h; in short: as §1
Klebsiella pneumoniae [27] = test: Antibacterial activity against Klebsiella pneumoniae M6 after 20 hrs in the presence of Pa-beta-N and magnesium ions by broth microdilution method; type: functional; conditions: M6, 20 h; in short: as §1
Staphylococcus aureus [28] = test: Antibacterial activity against methicillin-sensitive Staphylococcus aureus ATCC 9144 after 20 hrs by broth microdilution method; type: functional; conditions: ATCC 9144, 20 h; in short: as §1
Acinetobacter baumannii [29] = test: Antibacterial activity against Acinetobacter baumannii ATCC 17978 after 20 hrs in the presence of Pa-beta-N and magnesium ions by broth microdilution method; type: functional; conditions: ATCC 17978, 20 h; in short: as §1

Structure (SMILES): Cc1nc2ccc(C(=O)Nc3cccc(-c4ccc(-n5c(C)nc6cc(C(=O)NCCN(C)C)ccc65)nc4)c3)cc2[nH]1
- MIC (Pseudomonas aeruginosa [1]): > 32 µg/mL
- MIC (Pseudomonas aeruginosa [2]): > 32 µg/mL
- MIC (Klebsiella pneumoniae [3]): > 32 µg/mL
- MIC (Pseudomonas aeruginosa [4]): > 32 µg/mL
- MIC (Staphylococcus aureus [5]): 2 µg/mL (≈ 3.49 µM)
- MIC (Acinetobacter baumannii [6]): > 32 µg/mL
- deltaTm [7]: 0.9 °C
- MIC (Klebsiella pneumoniae [8]): > 32 µg/mL
- MIC (Enterococcus faecium): 2 µg/mL (≈ 3.49 µM)
- MIC (Acinetobacter baumannii [9]): > 32 µg/mL
- MIC (Klebsiella pneumoniae [10]): > 32 µg/mL
- MIC (Klebsiella pneumoniae [11]): > 32 µg/mL
- viability at 24 h, 25 µM [12]: > 98%
- MIC (Staphylococcus aureus [13]): 8 µg/mL (≈ 14 µM)
- MIC (Acinetobacter baumannii [14]): > 32 µg/mL
- MIC (Acinetobacter baumannii [15]): 32 µg/mL
- deltaTm [16]: 0.2 °C
- MIC (Enterococcus faecalis [17]): 1 µg/mL (≈ 1.75 µM)
- MIC (Pseudomonas aeruginosa [18]): > 32 µg/mL
- Time (Enterococcus faecalis [19]): 4 h
- MIC (Klebsiella pneumoniae [20]): 16 µg/mL
- MIC (Enterococcus faecalis [21]): 4 µg/mL (≈ 6.98 µM)
- MIC (Acinetobacter baumannii [22]): 32 µg/mL
- Activity (Enterococcus faecalis [23]): inactive
- MIC (Pseudomonas aeruginosa [24]): > 32 µg/mL
- Time (Staphylococcus aureus [25]): 4 h
- MIC (Pseudomonas aeruginosa [26]): > 32 µg/mL
- MIC (Klebsiella pneumoniae [27]): > 32 µg/mL
- MIC (Staphylococcus aureus [28]): 2 µg/mL (≈ 3.49 µM)
- MIC (Acinetobacter baumannii [29]): 32 µg/mL
